These results are taken from ChEMBL document CHEMBL5038647, “Elastase Inhibitor Cyclotheonellazole A: Total Synthesis and In Vivo Biological Evaluation for Acute Lung Injury” (J Med Chem, 2022).

Structures are written as SMILES. pIC50: −log10 of the molar value. “And” between values parts separate entries of the source, which are not always exact repeats. Equal values may be shown once. The source made the active and inactive calls. The rule behind the calls is not given here. *1 amine or outer side, *2 acyl side, *3 side chain or, on linkers, in order; H or OH if unused. Where a SMILES comes first, the peptide text is derived from it. Bridges are numbered along the chain shown (N, C = ends). [ ]: non-standard residue; d: D form. The star is where a group is joined. X2 = O=C(/C=C/c1csc([C@H](Cc2ccc(O)cc2)N[*:1])n1)[*:2]; X1 = CC[C@H](C)[C@H](N[*:1])C(=O)C(=O)[*:2]; X3 = CC[C@H](C)[C@H](N[*:1])C(O)C(=O)[*:2]; Benzoyl(4-OH) = O=C(c1ccc(O)cc1)*; Cya = N[C@@H](CS(=O)(=O)O)C(=O)O; MeOSuc = COC(=O)CCC(=O)*; Nva = CCC[C@H](N)C(=O)O; Dap = NC[C@H](N)C(=O)O; CH2Cl = ClC*

Data set [1] in a line: Inhibition of elastase (unknown origin) at 1.25 uM by fluorescence microtiter plate method relative to control. The note with it: Homo sapiens. In a few lines:
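Single-concentration screen: elastin substrate and elastase were incubated with test compounds at 1.25 μM in the EnzChek fluorescence elastase format (40 min, rt). Activity was read against controls, with three repeats.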

Data set [2] is described as follows: Cytotoxicity against human 293T/ACE2 cells assessed as reduction in cell viability upto 100 uM incubated for 24 hrs by CCK-8 assay. To be noted: 293t/ace2, 24 h. Type of data set: toxicity, cell-based. In a few lines: (§1)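 Cells (ACE2-overexpressing 293T stable line or BEAS-2B lung epithelial) were seeded at 1 × 10^4 per well and left about 12 h to adhere. They were exposed to graded compound concentrations for 24 h. CCK-8 was added and incubated 2 h at 37 °C, then OD450 read. Viability was expressed as percentage; IC50 was computed.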

The nature of data set [3]: Inhibition of porcine pancreatic elastase incubated for 40 mins in presence of DQ elastin substrate by fluorescence multiwell plate reader. Further details: species or system Sus scrofa. In a few lines: (§2)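 Fluorescence elastase assay with DQ elastin substrate at 25 μg/mL and either porcine pancreatic elastase at 0.4 U/mL or human neutrophil elastase at 0.2 U/mL. Enzyme, substrate and increasing inhibitor concentrations were incubated 40 min at rt in the dark, then read at ex 485/em 535 nm. Each experiment was run three times; paired Student's t test against controls.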

Data set [4] deals with T1, Neutrophil elastase (Homo sapiens, UniProt P08246).
T1 sequence (P08246 whole entry): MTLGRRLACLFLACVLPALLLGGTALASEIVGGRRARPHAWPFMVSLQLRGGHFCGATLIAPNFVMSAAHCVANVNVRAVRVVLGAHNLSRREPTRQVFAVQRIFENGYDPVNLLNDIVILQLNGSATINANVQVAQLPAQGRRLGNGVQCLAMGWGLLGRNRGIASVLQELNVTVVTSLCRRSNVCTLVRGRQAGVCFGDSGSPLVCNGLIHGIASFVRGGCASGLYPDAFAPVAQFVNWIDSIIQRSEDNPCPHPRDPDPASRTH
In words: Inhibition of human neutrophil elastase. In a few lines:
as §2

Data set [5] relates to BEAS-2B. In words: Cytotoxicity against human BEAS-2B cells assessed as reduction in cell viability upto 100 uM incubated for 24 hrs by CCK-8 assay. Format: toxicity, cell-based. In a few lines:
as §1

Data set [6] concerns Mus musculus. In words: Antiinflammatory activity against bleomycin-induced acute lung injury C57BL/6 mouse model assessed as reduction in lung edema by measuring reduction in lung wet/dry ratio at 30 mg/kg, ip administered for upto 5 days relative to control. Type of data set: functional, organism-based. To be noted: time day <=5. In a few lines: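 Same BLM model: C57BL/6J males, intratracheal BLM 4 mg/kg, then 30 mg/kg ip daily up to 5 days in 10% DMSO/90% saline, sacrifice day 6, n = 8 per group. Left lungs were weighed immediately, dried at 78 °C for 48 h to stable weight and reweighed to give the wet/dry ratio. Dead animals were excluded.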

In data set [7] the test system is Mus musculus. As to the kind of experiment: Antiinflammatory activity against bleomycin-induced acute lung injury C57BL/6 mouse model assessed as fold reduction in lung edema by measuring thickness of the alveolar deterioration at 30 mg/kg, ip administered for upto 5 days by HE-staining relative to control. The note with it: time day <=5. Type of data set: functional. In a few lines: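 Male C57BL/6J mice, 8 weeks old, n = 8/group. ALI induced by intratracheal BLM (4 mg/kg, in 0.1 mL saline) under chloral hydrate anaesthesia; sham controls got saline. Drug given ip at 30 mg/kg in 10% DMSO/90% saline daily for up to 5 days. Sacrifice on day 6; right lung formalin-fixed, 4 μm HE sections, three images per lung, blinded histologist scoring; dead animals excluded.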

Data set [8] deals with Mus musculus. As to the kind of experiment: Antiinflammatory activity against bleomycin-induced acute lung injury C57BL/6 mouse model assessed as reduction in pathological changes in lung at 30 mg/kg, ip administered for upto 5 days by HE-staining based assay. Format: functional, organism-based. To be noted: time day <=5. In a few lines:
(§3)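 Male C57BL/6J mice, 8 weeks old, n = 8 per group, anaesthetised with chloral hydrate. ALI was induced by intratracheal BLM 4 mg/kg in 0.1 mL saline; controls received saline. Drug was given at 30 mg/kg ip daily for up to 5 days in 10% DMSO/90% saline (vehicle alone for controls), with sacrifice on day 6. Right lungs were formalin-fixed, sectioned at 4 μm and HE-stained. A histologist scored three images per lung blind; dead animals were excluded.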

Data set [9] relates to Mus musculus. In words: Antiinflammatory activity against bleomycin-induced acute lung injury C57BL/6 mouse model assessed as reduction in inflammatory cell infiltration in lung at 30 mg/kg, ip administered for upto 5 days by HE-staining based assay. To be noted: time day <=5. Format: functional, organism-based. In a few lines:
as §3

For data set [10], the target named is T1, Neutrophil elastase. As to the kind of experiment: Inhibition of human neutrophil elastase incubated for 40 mins in presence of DQ elastin by fluorescence microtiter plate method.
The nature of data set [11]: Inhibition of elastase (unknown origin). On the set-up: species or system Homo sapiens. In a few lines:
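EnzChek kit, DQ elastin substrate 25 μg/mL with porcine pancreatic elastase 0.4 U/mL or human neutrophil elastase 0.2 U/mL. Increasing inhibitor concentrations, 40 min at room temperature in the dark. Fluorescence read at ex 485/em 535 nm. Three repeats; paired Student's t test against controls.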

Data set [12] is filed under the species Homo sapiens. As to the kind of experiment: Inhibition of elastase (unknown origin) at 2.5 uM by fluorescence microtiter plate method relative to control. In a few lines:
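Elastin substrate plus elastase incubated with a single inhibitor level (reference inhibitor MeOSu-AAPV-CMK at 2.5 μM, others at 1.25 μM). EnzChek DQ elastin fluorescence, ex 485/em 535 nm, 40 min at room temperature. Three repeats.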

As for `CCC[C@@H]1NC(=O)[C@@H](NC(=O)[C@H](C)NC(=O)CNC(=O)c2ccc(O)cc2)CNC(=O)[C@H](CS(=O)(=O)O)NC(=O)/C=C/c2csc(n2)[C@H](Cc2ccc(O)cc2)NC(=O)C(O)[C@H]([C@@H](C)CC)NC1=O` (some centres undefined) ({Benzoyl(4-OH)}-GA[Dap][Nva][X3][X2][Cya]; lactam 3-C), the inhibition in [1] worked out at 94%.
On to `CCC[C@@H]1NC(=O)[C@@H](NC(=O)[C@H](C)NC(=O)CNC(=O)c2ccc(O[Si](C)(C)C(C)(C)C)cc2)CNC(=O)[C@H](CS(=O)(=O)O)NC(=O)/C=C/c2csc(n2)[C@H](Cc2ccc(O[Si](C)(C)C(C)(C)C)cc2)NC(=O)C(=O)[C@H]([C@@H](C)CC)NC1=O`, for which the inhibition in data set [1] amounted to 46.6%.
For `CCC[C@@H]1NC(=O)[C@@H](NC(=O)[C@H](C)NC(=O)CNC(=O)c2ccc(O)cc2)CNC(=O)[C@H](CS(=O)(=O)[O-])NC(=O)/C=C/c2csc(n2)[C@H](Cc2ccc(O)cc2)NC(=O)C(=O)[C@H]([C@@H](C)CC)NC1=O.[Na+]` ({Benzoyl(4-OH)}-GA[Dap][Nva][X1][X2][Cya]; lactam 3-C), the Activity entry in data set [2] and in [5] was “Non-Toxic” each time. Further, the pIC50 was 6.94 in data set [3], 10.47 in data set [4] and 6.49 in [10]. Further, the inhibition in data set [1] is 3.6% and 3.8%. Besides, the result in [6], in data set [8] and in data set [9] was Active. Also, the “fold change (FC)” value in data set [7] was 1.
On to `CC(C)(C)C(=O)Oc1ccc(S(=O)(=O)Nc2ccccc2C(=O)NCC(=O)O)cc1`, for which the figures for the pIC50 in data set [3] and in data set [11] were 5.53 and 7.36, respectively. In addition, the outcome in data set [6], in data set [8] and in data set [9] was Active. Besides, in [7], the “fold change (FC)” value came to 1.
Molecule `COC(=O)CCC(=O)N[C@@H](C)C(=O)N[C@@H](C)C(=O)N1CCC[C@H]1C(=O)N[C@H](C(=O)CCl)C(C)C` (MeOSuc-AAPV-CH2Cl) came in with an inhibition in data set [12] of 23.2%.
